Results taken from ChEMBL document CHEMBL1134480, “Antiplasmodial activity and cytotoxicity of bis-, tris-, and tetraquinolines with linear or cyclic amino linkers” (J Med Chem, 2001).
Values belong to the compound of their own block, whether it stands above or below them.

Legend:
MRC5 [1] = assay: Cytotoxicity against MRC-5 cells at concentration 1 uM; assay type: functional; conditions: Homo sapiens
Method in brief: (§1)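 MRC-5 human embryonic lung diploid cells were seeded at 5000 per well. After 24 h the cells were washed and exposed to 2-fold drug dilutions in RPMI + 5% FCS, with final DMSO below 0.5%. Incubation was 7 days at 37 °C in 5% CO2. Viability was read by MTT absorbance at 540 nm.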

Plasmodium falciparum [2] = assay: (§2) In vitro growth inhibition of Plasmodium falciparum W2; assay type: functional, organism-based
Plasmodium falciparum [3] = assay: (§3) In vitro growth inhibition of Plasmodium falciparum F32; assay type: functional, organism-based
MRC5 [4] = assay: Cytotoxicity against MRC-5 cells at concentration 8 uM; assay type: functional; conditions: Homo sapiens; method in brief: as §1
Mus musculus [5] = species on record: Mus musculus; assay: In vitro cytotoxic activity against mouse peritoneal macrophages at a concentration 2 uM; Non-toxic; assay type: functional
Plasmodium falciparum [6] = assay: In vitro growth inhibition of Plasmodium falciparum D6; assay type: functional, organism-based
Method in brief: (§4)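 Asynchronous P. falciparum cultures in human erythrocytes (0.5% parasitemia, 1% final hematocrit) exposed to serially diluted drug for 24 h at 37 °C, then pulsed with 0.5 µCi [³H]hypoxanthine per well. Inhibition from incorporated radioactivity versus drug-free control on the same plate; IC50 from concentration-response curve; mean ± SD of three independent experiments. DMSO ≤0.1% final.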

MRC5 [7] = assay: Cytotoxicity against MRC-5 cells at concentration 0.5 uM; assay type: functional; conditions: Homo sapiens; method in brief: as §1
Mus musculus [8] = species on record: Mus musculus; assay: In vitro cytotoxic activity against mouse peritoneal macrophages at a concentration 8 uM; Non-toxic; assay type: functional
MRC5 [9] = assay: Cytotoxicity against MRC-5 cells at concentration 32 uM; assay type: functional; conditions: Homo sapiens; method in brief: as §1
[10] = Inhibition of haem polymerization
Method in brief: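 Insoluble FcB1R trophozoite material (~4 × 10^7 parasites) was mixed with 0.3 mM bovine haematin in 60 mM sodium acetate, pH 5, plus drug at varied concentrations and 1% DMSO, then incubated 4 h at 37 °C. The washed pellet was treated with SDS, and polymerized haem was dissolved in NaOH and read at 404 nm. Values were corrected for endogenous haemozoin to give IC50. Data are the mean of two independent experiments, each run in duplicate.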

[11] = In vitro cytotoxicity against mouse peritoneal macrophages at concentration 8 uM; Toxic; assay type: toxicity
[12] = In vitro cytotoxicity against mouse peritoneal macrophages at concentration 32 uM; Toxic; assay type: toxicity
Plasmodium falciparum [13] = assay: In vitro growth inhibition of Plasmodium falciparum FcB1R; assay type: functional, organism-based
Method in brief: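 Asynchronous P. falciparum cultures were grown in human erythrocytes at 0.5% parasitemia and 1% hematocrit. They were exposed to serial drug dilutions, with DMSO ≤0.1%, for 24 h at 37 °C before adding 0.5 µCi [3H]hypoxanthine per well. Inhibition was measured as incorporated radioactivity versus drug-free controls on the same plate. IC50 came from concentration–response curves, reported as mean ± SD of three independent experiments; FcB1R used several experiments.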

[14] = In vitro cytotoxic activity against mouse peritoneal macrophages at a concentration 32 uM; Toxic; assay type: toxicity
Plasmodium falciparum [15] = assay: as §3; assay type: functional, organism-based; method in brief: as §4; remark: listed apart in the source
Plasmodium falciparum [16] = assay: as §2; assay type: functional, organism-based; method in brief: as §4; remark: listed apart in the source
[17] = In vitro cytotoxic activity against mouse peritoneal macrophages at a concentration 8 uM; Toxic; assay type: toxicity
[18] = In vitro cytotoxic activity against mouse peritoneal macrophages at concentration 32 uM; Toxic; assay type: toxicity

IC50 [10]: 170000 nM
SMILES: Clc1ccc2c(N3CCNCCN(c4ccnc5cc(Cl)ccc45)CC3)ccnc2c1
cytotoxicity at 1 µM (MRC5 [1]): 0%
IC50 (Plasmodium falciparum [2]): 170 nM
IC50 (Plasmodium falciparum [3]): 64.6 nM
cytotoxicity at 8 µM (MRC5 [4]): 0%
Cytotoxicity (Mus musculus [5]): Not toxic
IC50 (Plasmodium falciparum [6]): 74.5 nM
cytotoxicity at 0.5 µM (MRC5 [7]): 0%
Cytotoxicity (Mus musculus [8]): Not toxic
cytotoxicity at 32 µM (MRC5 [9]): 0%

SMILES: Clc1ccc2c(NCCCCNCCCNc3ccnc4cc(Cl)ccc34)ccnc2c1
cytotoxicity at 1 µM (MRC5 [1]): 0%
Cytotoxicity [11]: Toxic
Cytotoxicity [12]: Toxic
cytotoxicity at 8 µM (MRC5 [4]): 100%
Cytotoxicity (Mus musculus [5]): Not toxic
cytotoxicity at 0.5 µM (MRC5 [7]): 0%
cytotoxicity at 32 µM (MRC5 [9]): 100%
IC50 (Plasmodium falciparum [13]): 57 nM

SMILES: O=C(CCN1CCCCC1)N1CCN(c2ccnc3cc(Cl)ccc23)CCN(c2ccnc3cc(Cl)ccc23)CC1
Cytotoxicity [14]: Toxic
IC50 (Plasmodium falciparum [15]): 16.1 nM
cytotoxicity at 1 µM (MRC5 [1]): 0%
IC50 (Plasmodium falciparum [16]): 50.2 nM
cytotoxicity at 8 µM (MRC5 [4]): 87%
Cytotoxicity (Mus musculus [5]): Not toxic
IC50 (Plasmodium falciparum [6]): 18.9 nM
cytotoxicity at 0.5 µM (MRC5 [7]): 0%
Cytotoxicity [17]: Toxic
cytotoxicity at 32 µM (MRC5 [9]): 91%
IC50 (Plasmodium falciparum [13]): 38.6 nM

SMILES: Clc1ccc2c(N3CCCNCCN(c4ccnc5cc(Cl)ccc45)CCCNCC3)ccnc2c1
cytotoxicity at 1 µM (MRC5 [1]): 0%
Cytotoxicity [18]: Toxic
cytotoxicity at 8 µM (MRC5 [4]): 0%
Cytotoxicity (Mus musculus [5]): Not toxic
cytotoxicity at 0.5 µM (MRC5 [7]): 0%
Cytotoxicity (Mus musculus [8]): Not toxic
cytotoxicity at 32 µM (MRC5 [9]): 98%
IC50 (Plasmodium falciparum [13]): > 1000 nM
